Reference: paper PMC7970147 (Heliyon, 2021)
pKd: −log10 of the molar value.

Columns and labels:
DsOBP69a = molecular target: T1, DsOBP69a (Drosophila suzukii, UniProt A0AB39ZGK5); assay: Fluorescence competition binding assay with bis-ANS, recombinant DsOBP69a; settings: for binding to DsOBP69a (in words): fluorescence competition binding assay
T1 sequence (A0AB39ZGK5 25-148): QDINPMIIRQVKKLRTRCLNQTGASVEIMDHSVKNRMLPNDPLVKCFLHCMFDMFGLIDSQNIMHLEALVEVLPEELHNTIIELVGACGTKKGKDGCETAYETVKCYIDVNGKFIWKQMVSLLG
In short: (§1)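 Recombinant D. suzukii OBP expressed in E. coli BL21(DE3) (pET-30a), recovered from inclusion bodies in 8 M urea, Ni-NTA purified, refolded and dialysed into 50 mM Tris-HCl pH 7.4. Protein (2 μmol L−1 final) plus bis-ANS was titrated with ligand (1 mmol L−1 methanol stock). Excitation was 295 nm, with a 300–550 nm scan. Ki = IC50/(1+[bis-ANS]/Kbis-ANS), with Kbis-ANS from a Scatchard plot.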

DmOBP69a = settings: ref Bentzur et al., 2018; cited from earlier work
DmOBP76a = settings: ref Billeter and Levine, 2015; cited from earlier work
DsOBP76a = molecular target: T2, DsOBP76a (Drosophila suzukii, UniProt A0AB39ZCT4); assay: Fluorescence competition binding assay with bis-ANS, recombinant DsOBP76a; settings: for binding to DsOBP76a (in words): fluorescence competition binding assay
T2 sequence (A0AB39ZCT4 30-153): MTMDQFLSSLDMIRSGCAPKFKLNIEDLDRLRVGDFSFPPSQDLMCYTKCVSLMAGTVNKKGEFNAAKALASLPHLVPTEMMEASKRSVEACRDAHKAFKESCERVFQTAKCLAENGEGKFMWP
In short: as §1

DsOBP59h = settings: ref Li et al., 2019; cited from earlier work
OBP28a = settings: ref Gonzalez et al., 2019; cited from earlier work

Row | Compound | binding to DsOBP69a (in words) (DsOBP69a) | binding to DsOBP76a (in words) (DsOBP76a) | pKd (DsOBP69a) | pKd (DsOBP76a) | affinity with DsOBP59h proteins (in words) (DsOBP59h) | other results
1 | CCCCCC/C=C\CCCCCCCCCCOC(C)=O [11-cis-Vaccenyl acetate] | do not bind | do not bind | – | – | – | binding to DmOBP69a (in words) (DmOBP69a): bind; binding to DmOBP76a (in words) (DmOBP76a): bind
2 | COc1ccc2cc3[n+](cc2c1OC)CCc1cc2c(cc1-3)OCO2 [Berberine chloride] | – | – | 5.14 | 5.12 | high affinity | –
3 | NC(=S)Nc1ccccc1 [N-Phenylthiourea] | not affinity | not affinity | – | – | not affinity | –

More lines, main results first:

Row | binding to DsOBP69a (in words) (DsOBP69a) | binding to DsOBP76a (in words) (DsOBP76a) | pKd (DsOBP69a) | pKd (DsOBP76a) | Compound | affinity with DsOBP59h proteins (in words) (DsOBP59h) | other results
4 | – | – | 4.71 | – | CCCCCC/C=C\CCCCCCCCCCCCCCC [(Z)-7-Tricosene] | – | –
5 | – | – | 4.69 | 5.11 | O=c1ccc2ccccc2o1 [Coumarin] | high affinity | –
6 | not affinity | not affinity | – | – | CC[N+](CC)(CC(=O)Nc1c(C)cccc1C)Cc1ccccc1 [Denatonium benzoate] | not affinity | –
7 | – | – | 4.62 | 4.62 | O=C1C[C@@H](c2ccc(O)cc2)Oc2cc(O)cc(O)c21 [Naringenin] | – | –
8 | – | – | 5.39 | 5.47 | CC(=O)/C=C/C1=C(C)CCCC1(C)C [β-Ionone] | – | affinity with OBP28a (in words) (OBP28a): strong affinity
